{"source": "ChEMBL document CHEMBL1156870", "about": "“De novo design of a picomolar nonbasic 5-HT(1B) receptor antagonist” (J Med Chem, 2010)", "key": {"[1]": {"molecular_target": "T1, 5-hydroxytryptamine receptor 1B (Homo sapiens, UniProt P28222)", "T1 sequence (P28222 whole entry)": "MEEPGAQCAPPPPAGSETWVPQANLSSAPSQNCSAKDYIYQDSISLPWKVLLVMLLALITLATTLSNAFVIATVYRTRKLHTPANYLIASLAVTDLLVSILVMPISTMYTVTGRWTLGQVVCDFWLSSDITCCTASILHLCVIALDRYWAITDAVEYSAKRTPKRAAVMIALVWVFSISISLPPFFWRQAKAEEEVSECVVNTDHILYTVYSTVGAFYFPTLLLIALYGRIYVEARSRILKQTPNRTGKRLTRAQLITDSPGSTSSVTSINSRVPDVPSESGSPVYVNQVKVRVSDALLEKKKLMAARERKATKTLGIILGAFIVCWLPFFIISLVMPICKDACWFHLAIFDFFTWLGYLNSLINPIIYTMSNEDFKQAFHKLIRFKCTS", "assay": "Binding affinity to 5HT1B receptor expressed in CHO cells", "assay_type": "cell-based", "outline": "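Frozen membranes from stably transfected CHO cells expressing 5-HT1B, 10 μg/well. Buffer: 50 mM Tris-HCl, 4 mM MgCl2, 4 mM CaCl2, 1 mM EDTA, pH 7.4. [3H]GR125743 at 0.5 nM final; nonspecific binding defined with 1 μM AZD1134. 11-point dilutions, 10 μM to 170 pM final. 1 h at room temperature, then WGA yttrium silicate SPA beads for 30 min. IC50 and Ki derived with Kenakin correction for ligand depletion.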"}, "[2]": {"molecular_target": "T1, 5-hydroxytryptamine receptor 1B", "assay": "Antagonist activity at 5HT1B receptor expressed in CHO cells by [35S]GTPgammaS assay", "assay_type": "functional, cell-based", "set-up": "concentration or dose not given beside the values"}, "[3]": {"test_system": "in vitro phospholipidosis assay (no protein target)", "assay": "in vitro", "conditions": "human"}, "[4]": {"molecular_target": "T2, 5-hydroxytryptamine receptor 1A (Homo sapiens) (UniProt P08908)", "T2 sequence (whole entry)": "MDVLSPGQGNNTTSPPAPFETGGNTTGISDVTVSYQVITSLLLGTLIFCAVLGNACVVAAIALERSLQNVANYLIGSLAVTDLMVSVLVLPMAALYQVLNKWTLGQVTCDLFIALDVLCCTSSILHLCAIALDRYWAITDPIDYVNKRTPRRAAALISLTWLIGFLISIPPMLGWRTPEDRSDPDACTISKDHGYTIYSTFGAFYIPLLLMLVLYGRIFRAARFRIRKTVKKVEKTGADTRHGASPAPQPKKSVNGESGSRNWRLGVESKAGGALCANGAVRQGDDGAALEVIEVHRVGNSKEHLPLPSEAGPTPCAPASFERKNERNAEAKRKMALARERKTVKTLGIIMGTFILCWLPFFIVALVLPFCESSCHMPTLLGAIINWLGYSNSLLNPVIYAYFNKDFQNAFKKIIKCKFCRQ", "assay": "Inhibition of human 5HT1A receptor at 10 uM", "outline": "(§1)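 Radioligand binding assays from an outside panel of 100 targets, single concentration 10 μM, reported as % effect. Receptor species: human for 5-HT1A, 5-HT2A and 5-HT2B; guinea pig for 5-HT4.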"}, "[5]": {"molecular_target": "5-hydroxytryptamine receptor 4 (Cavia porcellus) (UniProt O70528)", "sequence (O70528 whole entry)": "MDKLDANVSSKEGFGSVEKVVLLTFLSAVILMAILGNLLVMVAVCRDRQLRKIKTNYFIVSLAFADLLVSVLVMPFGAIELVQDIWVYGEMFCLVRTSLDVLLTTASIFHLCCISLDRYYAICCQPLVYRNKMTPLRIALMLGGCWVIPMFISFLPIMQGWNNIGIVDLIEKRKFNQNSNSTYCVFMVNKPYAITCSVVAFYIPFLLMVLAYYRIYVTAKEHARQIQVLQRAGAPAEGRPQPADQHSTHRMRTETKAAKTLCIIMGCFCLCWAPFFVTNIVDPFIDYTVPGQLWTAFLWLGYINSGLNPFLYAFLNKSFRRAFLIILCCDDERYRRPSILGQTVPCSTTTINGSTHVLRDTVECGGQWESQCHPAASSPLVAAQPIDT", "assay": "Inhibition of guinea pig 5HT4 receptor at 10 uM", "outline": "as §1"}, "[6]": {"molecular_target": "5-hydroxytryptamine receptor 2B (Homo sapiens) (UniProt P41595)", "sequence (P41595 whole entry)": "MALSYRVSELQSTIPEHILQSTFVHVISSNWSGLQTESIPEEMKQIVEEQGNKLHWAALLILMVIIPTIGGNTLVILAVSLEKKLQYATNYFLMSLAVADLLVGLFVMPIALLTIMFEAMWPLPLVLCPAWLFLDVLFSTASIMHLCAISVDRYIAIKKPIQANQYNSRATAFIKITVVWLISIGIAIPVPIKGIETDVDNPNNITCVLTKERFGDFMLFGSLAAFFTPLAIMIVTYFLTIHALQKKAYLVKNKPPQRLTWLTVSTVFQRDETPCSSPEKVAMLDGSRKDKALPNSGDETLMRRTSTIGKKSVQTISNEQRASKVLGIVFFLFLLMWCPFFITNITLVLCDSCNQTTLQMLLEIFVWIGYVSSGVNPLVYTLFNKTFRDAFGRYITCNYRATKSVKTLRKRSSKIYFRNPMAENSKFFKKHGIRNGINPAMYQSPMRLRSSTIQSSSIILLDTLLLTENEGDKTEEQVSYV", "assay": "Inhibition of human 5HT2B receptor at 10 uM", "outline": "as §1"}, "Cavia porcellus": {"test_system": "Cavia porcellus", "assay": "Reversal of NXY041-induced hypothermia in sc dosed guinea pig", "assay_type": "functional, organism-based"}, "[7]": {"molecular_target": "5-hydroxytryptamine receptor 2A (Homo sapiens) (UniProt P28223)", "sequence (P28223 whole entry)": "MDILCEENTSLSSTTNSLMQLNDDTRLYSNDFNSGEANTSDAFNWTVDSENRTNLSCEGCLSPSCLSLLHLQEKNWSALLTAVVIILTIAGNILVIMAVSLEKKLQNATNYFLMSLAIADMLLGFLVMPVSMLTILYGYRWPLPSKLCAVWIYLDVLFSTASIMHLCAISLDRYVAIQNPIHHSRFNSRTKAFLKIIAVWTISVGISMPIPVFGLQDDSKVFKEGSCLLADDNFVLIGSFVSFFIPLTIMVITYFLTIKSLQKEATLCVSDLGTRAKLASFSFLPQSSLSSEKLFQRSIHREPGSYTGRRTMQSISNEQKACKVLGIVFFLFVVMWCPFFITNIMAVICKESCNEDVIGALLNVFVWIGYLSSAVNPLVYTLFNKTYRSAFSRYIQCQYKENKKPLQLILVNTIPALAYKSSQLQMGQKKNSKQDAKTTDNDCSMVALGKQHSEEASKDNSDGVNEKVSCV", "assay": "Inhibition of human 5HT2A receptor at 10 uM", "outline": "as §1"}}, "note": "Activity calls are given as the source filed them. No cut-off for these calls is given here."}
{"molecule": "COc1cc2c(c(N3CCN(C)CC3)c1)O[C@@H](C(=O)Nc1ccc(N3CCOCC3)cc1)CC2", "values": [{"measurement": "Ki", "setting": "[1]", "result": 12, "unit": "nM"}, {"measurement": "Activity", "setting": "[2]", "result": 120, "unit": "%"}]}
{"molecule": "CCC(=O)N1CCN(c2ccc(NC(=O)c3cc(=O)c4cc(F)cc(N5CCN(C)CC5)c4o3)cc2)CC1", "values": [{"measurement": "Ki", "setting": "[1]", "result": 1.7, "unit": "nM"}, {"measurement": "Activity", "setting": "[2]", "result": 150, "unit": "%"}]}
{"molecule": "Cc1n[nH]c(C)c1-c1ccc(C)c2c(=O)cc(C(=O)Nc3ccc(N4CCOCC4)cc3)[nH]c12", "values": [{"measurement": "Activity", "setting": "[2]", "result": 33, "unit": "%"}]}
{"molecule": "Cc1n[nH]c(C)c1-c1ccc(C)c2c(O)cc(C(=O)Nc3ccc(N4CCOCC4)cc3)nc12", "values": [{"measurement": "Ki", "setting": "[1]", "result": 9.3, "unit": "nM"}, {"measurement": "inhibition at 300 µM", "setting": "[3]", "result": 12, "unit": "%"}]}
{"molecule": "COC1(c2ccc(NC(=O)c3cc(=O)c4cc(F)cc(-c5c(C)nn(C)c5C)c4o3)cn2)CCOCC1", "values": [{"measurement": "Ki", "setting": "[1]", "result": 0.43, "unit": "nM"}, {"measurement": "inhibition", "setting": "[4]", "result": -8, "unit": "%"}, {"measurement": "inhibition", "setting": "[5]", "result": 30, "unit": "%"}, {"measurement": "inhibition", "setting": "[6]", "result": 4, "unit": "%"}, {"measurement": "Activity", "setting": "Cavia porcellus", "result": "Active"}, {"measurement": "Activity", "setting": "[2]", "result": 90, "unit": "%"}, {"measurement": "inhibition", "setting": "[7]", "result": -5, "unit": "%"}]}
{"molecule": "COC1(c2ccc(NC(=O)C3CCc4cc(F)cc(-c5c(C)nn(C)c5C)c4O3)cn2)CCOCC1", "note": "(stereo unspecified)", "values": [{"measurement": "Ki", "setting": "[1]", "result": 0.96, "unit": "nM"}, {"measurement": "Activity", "setting": "[2]", "result": 62, "unit": "%"}]}
